Data set [1] is described as follows: Cytotoxicity against CD-1 mouse cochlea assessed as induction of cell damage at 20 uM in presence of gentamicin after 48 hrs by confocal microscopic analysis. The format is toxicity, tissue-based. In short, it runs like this: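 Mouse cochlear cultures exposed 48 h to 5 μM gentamicin plus 20 μM compound, with 0.5% DMSO and gentamicin-only controls. Hair cells and bundle morphology imaged, including confocal imaging of IHC stereociliary bundles. OHC survival counted in a 300 μm segment of the mid-basal region.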

The species named for data set [2] is Mus musculus. Nature of the data set: Otoprotective activity against gentamicin-induced outer hair cell death in CD-1 mouse cochlea at 20 uM after 48 hrs by TRITC-phalloidin staining-based microscopic analysis relative to control. In kind it is functional. An outline of the steps: (§1)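 Mouse cochlear cultures coincubated for 48 h with 5 μM gentamicin plus compound (5, 10 or 20 μM). OHCs counted in a 300 μm long segment of the mid-basal cochlea. Counts compared with 0.5% DMSO control and with gentamicin + 0.5% DMSO cultures.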

Data set [3] can be described thus: Binding affinity to MET in CD-1 mouse cochlea outer hair cells measured at -104 mV membrane potential by patch clamp assay. In short, it runs like this: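 MET currents recorded from outer hair cells of mouse cochlear cultures before and during extracellular superfusion of compound at 1, 3 and 10 μM. Membrane potentials stepped from -164 to +96 mV. Currents normalized to the peak control current at +96 mV for each cell. Dose–response curves at each potential fitted with eq 1 to give KD and Hill coefficient.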
(In general: The patch-clamp technique gives a direct electrical read-out from membranes.)

The species entered for data set [4] is Mus musculus. Nature of the data set: Otoprotective activity against gentamicin-induced outer hair cell death in CD-1 mouse cochlea at 10 uM after 48 hrs by TRITC-phalloidin staining-based microscopic analysis relative to control. In kind it is functional. In short, it runs like this:
as §1

The species named for data set [5] is Mus musculus. Description: Inhibition of MET in CD-1 mouse cochlea outer hair cells assessed as reduction in MET currents at 10 uM measured at -160 mV to +80 mV membrane potential by patch clamp assay. In short, it runs like this: (§2)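 OHC MET currents recorded before and during exposure to 10 μM compound. Fractional block taken as the current during exposure relative to the control current at each membrane potential.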

For data set [6], the species on record is Mus musculus. Description: Inhibition of MET in CD-1 mouse cochlea outer hair cells assessed as blockade of MET currents at 10 uM measured at -164 mV membrane potential by patch clamp assay relative to control. An outline of the steps: as §2
The species entered for data set [7] is Mus musculus. Description: Inhibition of MET in CD-1 mouse cochlea outer hair cells assessed as blockade of MET currents at 10 uM measured at -160 mV to +80 mV membrane potential by patch clamp assay relative to control. An outline of the steps: as §2
For data set [8], the species on record is Mus musculus. Description: Otoprotective activity against gentamicin-induced outer hair cell death in CD-1 mouse cochlea at 5 uM after 48 hrs by TRITC-phalloidin staining-based microscopic analysis relative to control. The format is functional. In short, it runs like this: as §1
Data set [9] in a line: Binding affinity to MET in CD-1 mouse cochlear outer hair cells measured at -84 mV membrane potential in presence of calcium by patch clamp assay.

The source made the active and inactive calls. The calls are words filed in the database; no cut-off is given here.

The Kd is the free concentration of one partner at which half of the binding sites on the other are occupied at equilibrium, for simple one-to-one binding. For orientation: inhibition means the percentage by which the read-out fell short of the control.

On to `COc1ccccc1OCCNCCCCOc1cccc2[nH]c3ccccc3c12`, for which the Activity entry in data set [1] was “Toxic”. Further, the result in [2] was inactive.
For the compound `COc1ccccc1OCCNCC(O)COc1ccc2c(c1)[nH]c1ccccc12` (configuration not stated), in [1], the Activity result is reported as “Toxic”. In data set [2], the result was inactive.
On the same counts, the results for `OC(CNCCc1ccccc1)Cn1c2ccccc2c2ccccc21` (configuration not stated) are “Toxic” and “inactive”.
As to `COc1ccc(CCN(C)CCCC(C#N)(c2ccc(OC)c(OC)c2)C(C)C)cc1OC` (configuration not stated), in data set [2], the result was inactive.
Still for that read-out and setting: under `OC(COc1cccc2[nH]c3ccccc3c12)CN1CCN(c2ccccc2)CC1` (configuration not stated) stands “inactive”.
`COc1cc2c3cc1Oc1cc(ccc1O)C[C@@H]1c4c(cc(OC)c(O)c4Oc4ccc(cc4)C[C@@H]3N(C)CC2)CC[N+]1(C)C` [TUBOCURARINE]: the Kd in [3] is 2200 nM.
In the case of `COc1ccccc1OCCCCCCOc1cccc2[nH]c3ccccc3c12`, in [1], the Activity entry is given as “Toxic”. Also, the outcome in [2] was inactive.
In the case of `COc1ccccc1N1CCN(CC(O)COc2cccc3ccccc23)CC1` (configuration not stated), in data set [4], the result was inactive. Besides, the inhibition entry in data set [5] is “inactive”. Further, in data set [2], the outcome was Active.
For `COc1ccccc1OCCN(CCOc1ccccc1OC)CC(O)COc1cccc2[nH]c3ccccc3c12` (configuration not stated), the inhibition entry in [6] was “Active”. The outcome in [4] and in [8] was inactive. The inhibition in data set [7] turned out to be 40%. The result in data set [2] was Active.
For `COc1ccccc1OCCNCCOc1ccccc1OC`, the inhibition entry in data set [5] was “inactive”. The result in data set [2] was inactive.
With `OC(CNCCOc1ccccc1)COc1cccc2[nH]c3ccccc3c12` (configuration not stated), in data set [1], the Activity result is given as “Toxic”. For the same compound, the inhibition in data set [6] is 50 to 60%. Also, the outcome in data set [2] was inactive.
For `CC(C)NCC(O)COc1cccc2ccccc12` (configuration not stated), the result in [2] was inactive.
Turning to `Cn1cc(C(F)(F)F)nc1-c1ccc(OCC(O)CNCCOc2ccc(O)c(C(N)=O)c2)cc1` (configuration not stated), the result in data set [2] was inactive.
With `CN[C@@H]1[C@H](O[C@H]2[C@H](O[C@@H]3[C@@H](O)[C@H](O)[C@@H](NC(=N)N)[C@H](O)[C@H]3NC(=N)N)O[C@@H](C)[C@]2(O)CO)O[C@@H](CO)[C@H](O)[C@H]1O`, the dissociation constant Kd in [9] came to 7 µM.
Regarding `CCCCNCC(O)COc1cccc2[nH]c3ccccc3c12` (configuration not stated), the inhibition in data set [6] lay within 50 to 60%. The result in data set [4] and in [8] was inactive. Moreover, in data set [2], the outcome was Active.
In the case of `COc1ccccc1OCCNCC(O)COc1ccccc1OC` (configuration not stated), the inhibition entry in data set [5] was “inactive”. The result in data set [2] was inactive.
`COc1ccccc1OCCN(CCN1CCOCC1)CC(O)COc1cccc2[nH]c3ccccc3c12` (configuration not stated): the outcome in [8] was inactive. In addition, the inhibition result in data set [5] was “Active”. In data set [2], the result was Active.
Consider `COc1ccccc1OCCNC(=O)COc1cccc2[nH]c3ccccc3c12`, for which the result in data set [2] was inactive.

The record behind these values is ChEMBL document CHEMBL4304748, “Design, Synthesis, and Biological Evaluation of a New Series of Carvedilol Derivatives That Protect Sensory Hair Cells from Aminoglycoside-Induced Damage by Blocking the Mechanoelectrical Transducer Channel” (J Med Chem, 2019).
